Source: ChEMBL document CHEMBL2057186, “Application of the bicyclo[1.1.1]pentane motif as a nonclassical phenyl ring bioisostere in the design of a potent and orally active γ-secretase inhibitor” (J Med Chem, 2012)
≈ marks a conversion by molar mass, not a printed value.

Legend:
[1] = Thermodynamic solubility of the compound at pH 6.5; assay type: physicochemical; details: buffer, read-out: Therm_solubility
In short: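 Thermodynamic solubility was measured in aqueous buffer at pH 6.5 and at pH 7.4.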

[2] = AUC (0 to 24 hrs) in Sprague-Dawley rat at 5 mg/kg, po; assay type: ADME, organism-based; set-up: time < 24 hr, dose 5 mg/kg, route oral; details: plasma
In short: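 Single-dose PK in female rats; iv at 1 mg/kg (2 mL/kg, 0.5 mg/mL) and po at 5 mg/kg (10 mL/kg, 0.5 mg/mL), both formulated in 40% (w/v) hydroxypropyl-β-cyclodextrin.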

[3] = Ratio of fraction unbound in brain to fraction unbound in plasma in Sprague-Dawley rat; assay type: ADME
Cytochrome P450 2C19 = Cytochrome P450 2C19 (Homo sapiens, UniProt P33261); experiment: Inhibition of CYP2C19 in human liver microsomes using (S)-mephenytoin as substrate; assay type: ADME, Microsome
Liver microsomes = experiment: Drug metabolism in human liver microsomes assessed as GSH/GSH-EE adduct formation after 60 mins by LC/MS/MS analysis; assay type: ADME, Microsome; details: 1 h
[4] = Tmax in Sprague-Dawley rat at 5 mg/kg, po; assay type: ADME, organism-based; set-up: dose 5 mg/kg, route oral; details: in vivo
In short: (§1)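 Female rats were dosed once, 1 mg/kg iv (2 mL/kg, 0.5 mg/mL) or 5 mg/kg po (10 mL/kg, 0.5 mg/mL). Vehicle was 40% (w/v) hydroxypropyl-β-cyclodextrin. Plasma was sampled to 24 h. Values are means ± SEM (n = 3).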

Homo sapiens = species on record: Homo sapiens; experiment: Selectivity for human gamma-seretase over notch signalling protein
[5] = Half life in Sprague-Dawley rat at 1 mg/kg, iv; assay type: ADME, organism-based; set-up: dose 1 mg/kg, route intravenous; details: in vivo; in short: as §1
[6] = Oral bioavailability in Sprague-Dawley rat at 5 mg/kg; assay type: ADME, organism-based; details: in vivo; in short: as §1
Mus musculus [7] = experiment: Antialzheimer activity in 129/sve mouse assessed as reduction in amyloid beta42 level in brain at 30 mg/kg, po administered as single dose measured at 5 hrs by ELISA relative to vehicle treated control; assay type: functional; set-up: scale not given: the % may be the effect or the level left
In short: (§2)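 Wild-type male 129/sve mice received a single oral dose in Phosal 50 PG/Tween 80 vehicle. Aβ40 was measured in brain, CSF and plasma and Aβ42 in brain over a time course. Levels are expressed as % of vehicle-treated animals. Values are mean ± SEM, n = 5 or 8 per time point.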

[8] = AUC (last) in 129/sve mouse cerebrospinal fluid at 30 mg/kg, po administered as single dose by LC-MS/MS analysis; assay type: ADME, organism-based; set-up: time 0 - last, dose 30 mg/kg, route oral
In short: (§3)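 Wild-type male 129/sve mice received a single oral dose in 98% (v/v) Phosal 50 PG / 2% Tween 80. Drug was measured in plasma, brain and CSF. Study was nonserial, so AUC came from mean matrix concentrations at each time point. Values are mean ± SD (n = 4 or 5).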

[9] = molecular target: Voltage-gated inwardly rectifying potassium channel KCNH2 (Homo sapiens, UniProt Q12809); experiment: Displacement of dofetilide from human ERG
[10] = Tmax in 129/sve mouse brain at 30 mg/kg, po administered as single dose by LC-MS/MS analysis; assay type: ADME, organism-based; set-up: dose 30 mg/kg, route oral
In short: (§4)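 Single-dose oral PK in wild-type male 129/sve mice. Formulation was 98% (v/v) Phosal 50 PG with 2% Tween 80. Compound was measured in plasma, brain and CSF. Values are means ± standard deviations (n = 4 or 5).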

[11] = Fraction unbound in 129/sve mouse brain at 30 mg/kg, po administered as single dose; assay type: ADME, organism-based; set-up: dose 30 mg/kg, route oral
[12] = AUC (last) in 129/sve mouse brain at 30 mg/kg, po administered as single dose by LC-MS/MS analysis; assay type: ADME, organism-based; set-up: time 0 - last, dose 30 mg/kg, route oral; in short: as §3
Mus musculus [13] = experiment: Antialzheimer activity in 129/sve mouse assessed as reduction in amyloid beta40 level in plasma at 30 mg/kg, po administered as single dose measured at 1 hr by ELISA relative to vehicle treated control; assay type: functional; set-up: scale not given: the % may be the effect or the level left; in short: as §2
Mus musculus [14] = experiment: Antialzheimer activity in 129/sve mouse assessed as reduction in amyloid beta40 level in brain at 30 mg/kg, po administered as single dose measured at 5 hrs by ELISA relative to vehicle treated control; assay type: functional; set-up: scale not given: the % may be the effect or the level left; in short: as §2
[15] = Plasma clearance in Sprague-Dawley rat at 1 mg/kg, iv; assay type: ADME, organism-based; set-up: dose 1 mg/kg, route intravenous; in short: as §1
[16] = Fraction unbound in 129/sve mouse plasma at 30 mg/kg, po administered as single dose; assay type: ADME, organism-based; set-up: dose 30 mg/kg, route oral
Cytochrome P450 3A4 = Cytochrome P450 3A4 (Homo sapiens, UniProt P08684); experiment: Inhibition of CYP3A4 in human liver microsomes using midazolam as substrate; assay type: ADME, Microsome
[17] = Ratio of drug level in brain to plasma in 129/sve mouse at 30 mg/kg, po administered as single dose by LC-MS/MS analysis; assay type: ADME, organism-based; set-up: dose 30 mg/kg, route oral; details: read-out: BPR
In short: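 Wild-type male 129/sve mice were dosed orally once in 98% Phosal 50 PG/2% Tween 80. Brain/plasma ratio was taken as AUC_brain/AUC_plasma, using mean-concentration AUCs from a nonserial design.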

[18] = Cmax in 129/sve mouse brain at 30 mg/kg, po administered as single dose by LC-MS/MS analysis; assay type: ADME, organism-based; set-up: dose 30 mg/kg, route oral; in short: as §4
[19] = Ratio of drug level in brain to plasma in Sprague-Dawley rat; assay type: ADME; details: read-out: BPR
[20] = AUC (last) in 129/sve mouse plasma at 30 mg/kg, po administered as single dose by LC-MS/MS analysis; assay type: ADME, organism-based; set-up: dose 30 mg/kg, route oral, time 0 - last; in short: as §3
P-gp = experiment: Efflux ratio of apparent permeability from basal to apical side to apical to basal side of MDCK cells expressing human P-gp; assay type: ADME, cell-based, Canis lupus familiaris; details: dog, MDCK-MDR1
In short: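 Monolayers were MDCK cells transfected with the human P-glycoprotein (MDR1) gene. Permeability was measured basolateral-to-apical and apical-to-basolateral, and the BA/AB ratio was reported.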

[21] = Cmax in 129/sve mouse cerebrospinal fluid at 30 mg/kg, po administered as single dose by LC-MS/MS analysis; assay type: ADME, organism-based; set-up: dose 30 mg/kg, route oral; in short: as §4
Gamma-secretase = experiment: Inhibition of gamma secretase-mediated amyloid beta42 production in human H4 cells expressing human wild-type APP
[22] = Cmax in Sprague-Dawley rat at 5 mg/kg, po; assay type: ADME, organism-based; set-up: dose 5 mg/kg, route oral; details: in vivo; in short: as §1
[23] = Volume of distribution at steady state in Sprague-Dawley rat at 1 mg/kg, iv; assay type: ADME, organism-based; set-up: dose 1 mg/kg, route intravenous; details: in vivo, read-out: Vdss; in short: as §1
Cytochrome P450 2C9 = Cytochrome P450 2C9 (Homo sapiens, UniProt P11712); experiment: Inhibition of CYP2C9 in human liver microsomes using diclofenac as substrate; assay type: ADME, Microsome
[24] = Tmax in 129/sve mouse cerebrospinal fluid at 30 mg/kg, po administered as single dose by LC-MS/MS analysis; assay type: ADME, organism-based; set-up: dose 30 mg/kg, route oral; in short: as §4

Voltage-gated inwardly rectifying potassium channel KCNH2, sequence (Q12809 whole entry): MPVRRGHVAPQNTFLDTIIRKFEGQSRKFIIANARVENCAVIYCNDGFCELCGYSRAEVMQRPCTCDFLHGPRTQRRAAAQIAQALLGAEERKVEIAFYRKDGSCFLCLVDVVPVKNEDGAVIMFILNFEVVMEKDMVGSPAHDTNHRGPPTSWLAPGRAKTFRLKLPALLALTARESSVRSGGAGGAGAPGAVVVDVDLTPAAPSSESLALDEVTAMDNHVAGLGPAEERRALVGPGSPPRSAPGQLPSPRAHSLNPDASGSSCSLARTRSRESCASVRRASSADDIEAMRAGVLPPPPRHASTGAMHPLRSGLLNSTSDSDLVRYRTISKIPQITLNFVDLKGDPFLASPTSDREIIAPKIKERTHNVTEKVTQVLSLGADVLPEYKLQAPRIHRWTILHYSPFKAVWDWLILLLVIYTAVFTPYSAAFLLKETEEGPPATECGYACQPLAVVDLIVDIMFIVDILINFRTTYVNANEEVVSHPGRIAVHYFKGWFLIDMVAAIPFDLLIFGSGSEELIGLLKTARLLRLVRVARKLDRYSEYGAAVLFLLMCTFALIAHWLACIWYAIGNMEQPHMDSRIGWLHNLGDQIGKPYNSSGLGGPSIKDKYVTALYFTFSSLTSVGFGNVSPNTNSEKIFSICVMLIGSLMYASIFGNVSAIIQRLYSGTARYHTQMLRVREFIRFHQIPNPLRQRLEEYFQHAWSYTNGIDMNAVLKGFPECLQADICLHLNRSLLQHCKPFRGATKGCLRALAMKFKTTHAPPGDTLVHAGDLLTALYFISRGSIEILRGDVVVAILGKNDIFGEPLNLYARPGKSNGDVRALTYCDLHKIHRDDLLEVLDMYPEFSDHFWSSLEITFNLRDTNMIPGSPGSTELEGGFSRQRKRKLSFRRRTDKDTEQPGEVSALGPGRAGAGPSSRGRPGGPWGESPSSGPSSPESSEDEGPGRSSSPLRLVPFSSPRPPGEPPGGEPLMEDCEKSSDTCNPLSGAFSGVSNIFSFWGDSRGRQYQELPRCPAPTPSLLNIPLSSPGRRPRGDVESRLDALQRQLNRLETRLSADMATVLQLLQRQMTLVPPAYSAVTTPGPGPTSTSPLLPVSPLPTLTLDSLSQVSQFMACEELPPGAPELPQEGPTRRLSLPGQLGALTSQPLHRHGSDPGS
Cytochrome P450 2C19, sequence (P33261 whole entry): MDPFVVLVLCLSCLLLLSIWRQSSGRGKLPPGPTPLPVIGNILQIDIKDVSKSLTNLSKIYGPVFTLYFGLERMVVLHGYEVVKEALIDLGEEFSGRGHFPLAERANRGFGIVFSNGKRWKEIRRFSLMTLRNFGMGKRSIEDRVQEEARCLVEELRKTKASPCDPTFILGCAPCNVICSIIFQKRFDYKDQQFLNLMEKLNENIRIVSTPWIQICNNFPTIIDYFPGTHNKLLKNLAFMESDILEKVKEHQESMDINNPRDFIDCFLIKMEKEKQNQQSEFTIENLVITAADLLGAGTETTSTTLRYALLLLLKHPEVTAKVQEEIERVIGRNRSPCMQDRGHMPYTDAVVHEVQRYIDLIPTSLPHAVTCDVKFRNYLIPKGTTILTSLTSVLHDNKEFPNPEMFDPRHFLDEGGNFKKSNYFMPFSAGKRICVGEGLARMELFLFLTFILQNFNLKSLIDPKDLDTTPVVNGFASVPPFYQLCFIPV
Cytochrome P450 3A4, sequence (P08684 whole entry): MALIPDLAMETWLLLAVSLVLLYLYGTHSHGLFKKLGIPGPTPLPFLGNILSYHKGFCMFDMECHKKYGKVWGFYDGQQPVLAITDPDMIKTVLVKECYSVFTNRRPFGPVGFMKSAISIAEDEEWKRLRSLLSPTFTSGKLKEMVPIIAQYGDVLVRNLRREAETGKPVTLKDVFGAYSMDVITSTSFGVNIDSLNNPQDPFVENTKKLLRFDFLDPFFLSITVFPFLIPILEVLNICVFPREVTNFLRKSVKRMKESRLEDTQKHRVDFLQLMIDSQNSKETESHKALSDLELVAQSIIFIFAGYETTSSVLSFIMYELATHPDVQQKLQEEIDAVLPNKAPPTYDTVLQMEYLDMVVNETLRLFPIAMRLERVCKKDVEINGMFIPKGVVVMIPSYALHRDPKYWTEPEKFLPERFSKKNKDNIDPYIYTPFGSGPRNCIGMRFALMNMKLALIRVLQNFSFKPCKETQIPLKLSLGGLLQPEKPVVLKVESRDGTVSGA
Cytochrome P450 2C9, sequence (P11712 whole entry): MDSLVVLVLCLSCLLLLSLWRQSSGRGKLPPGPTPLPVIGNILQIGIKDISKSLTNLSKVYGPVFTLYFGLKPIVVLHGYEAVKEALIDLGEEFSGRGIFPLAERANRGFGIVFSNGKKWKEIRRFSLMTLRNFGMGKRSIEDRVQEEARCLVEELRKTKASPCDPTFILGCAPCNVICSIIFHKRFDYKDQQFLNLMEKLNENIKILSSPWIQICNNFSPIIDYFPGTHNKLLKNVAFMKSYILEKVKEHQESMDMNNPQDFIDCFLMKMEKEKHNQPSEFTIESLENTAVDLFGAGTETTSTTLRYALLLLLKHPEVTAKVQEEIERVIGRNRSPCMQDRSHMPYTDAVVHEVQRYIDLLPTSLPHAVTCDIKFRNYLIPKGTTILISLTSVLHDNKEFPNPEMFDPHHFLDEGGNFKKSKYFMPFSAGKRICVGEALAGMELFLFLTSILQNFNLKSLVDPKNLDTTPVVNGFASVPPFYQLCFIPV

NC(=O)[C@@H](CCC(F)(F)F)N(CC12CC(c3ncon3)(C1)C2)S(=O)(=O)c1ccc(Cl)cc1
solubility thermodynamic [1]: 19.7 µM (≈ 9.71 µg/mL) | AUC(0-t) at 24 h [2]: 19.4 µM·h | Ratio [3]: 0.34 | inhibition (INH) (Cytochrome P450 2C19): Not Active | Drug metabolism (Liver microsomes): Not Active | Tmax [4]: 2 h | Selectivity Index (Homo sapiens): 178 | half-life [5]: 2.18 h | bioavailability [6]: 100% | Activity (Mus musculus [7]): 31% | AUC(0-t) [8]: 0.118 µM·h | Activity [9]: Not Active | Tmax [10]: 1 h | fraction unbound [11]: 0.026 | AUC(0-t) [12]: 12 µM·h | Activity (Mus musculus [13]): 59% | Activity (Mus musculus [14]): 64% | clearance [15]: 13.3 mL/min/kg | fraction unbound [16]: 0.0354 | inhibition (INH) (Cytochrome P450 3A4): Not Active | Kp [17]: 0.84 | Cmax [18]: 5600 nM | Kp [19]: 0.61 | AUC(0-t) [20]: 14.3 µM·h | efflux ratio (P-gp): 1.66 | Cmax [21]: 53 nM | IC50 (Gamma-secretase): 0.178 nM | Cmax [22]: 1860 nM | Vd [23]: 2.12 L/kg | inhibition (INH) (Cytochrome P450 2C9): Not Active | Tmax [24]: 1 h
